From ChEMBL document CHEMBL5257161, “Mycobacterium tuberculosis CitA activity is modulated by cysteine oxidation and pyruvate binding” (RSC Med Chem, 2023)

Legend:
[1] = biological target: T1, Putative citrate synthase 2 (Mycobacterium tuberculosis) (UniProt P9WPD3); assay: Binding affinity to Mycobacterium tuberculosis wild type CitA expressed in Escherichia coli cells assessed as change in melting temperature by thermal shift assay
T1 sequence (whole entry): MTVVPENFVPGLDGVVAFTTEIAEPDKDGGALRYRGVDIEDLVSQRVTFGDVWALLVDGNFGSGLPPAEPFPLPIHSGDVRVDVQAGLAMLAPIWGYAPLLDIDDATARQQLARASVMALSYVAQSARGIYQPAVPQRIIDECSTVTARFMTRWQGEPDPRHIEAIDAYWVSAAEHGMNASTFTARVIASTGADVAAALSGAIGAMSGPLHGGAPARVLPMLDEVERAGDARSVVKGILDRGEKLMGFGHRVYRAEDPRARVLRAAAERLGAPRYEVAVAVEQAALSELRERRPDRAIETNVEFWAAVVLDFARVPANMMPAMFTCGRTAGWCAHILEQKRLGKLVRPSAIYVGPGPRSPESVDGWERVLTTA
Summary of the method: (§1)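 Thermal shift used 25 μM purified protein in 50 mM Tris pH 8.0 with 2 mM ligand (sodium pyruvate, OAA, or both), plus Protein Thermal Shift dye at 2X final. ΔTm was taken from the melt-curve derivative relative to protein without ligand.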

[2] = biological target: T1, Putative citrate synthase 2 (Mycobacterium tuberculosis); assay: Binding affinity to Mycobacterium tuberculosis wild type CitA expressed in Escherichia coli cells assessed as change in melting temperature in presence of pyruvate by thermal shift assay; summary of the method: as §1
[3] = biological target: T1, Putative citrate synthase 2 (Mycobacterium tuberculosis); assay: Binding affinity to Mycobacterium tuberculosis wild type CitA expressed in Escherichia coli cells assessed as change in melting temperature in presence of oxaloacetate by thermal shift assay; summary of the method: as §1
[4] = biological target: T1, Putative citrate synthase 2 (Mycobacterium tuberculosis); assay: Inhibition of Mycobacterium tuberculosis wild type CitA expressed in Escherichia coli cells by UV spectrophotometric based analysis
Summary of the method: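 Michael acceptor compounds were added directly to the DTNB/OAA/AcCoA reaction with 10 nM CitA in 50 mM Tris pH 8.0 at 25 °C, read at 412 nm. The screen used 20 μM compound. Dose–response data were fitted to the Hill equation for apparent IC50. A control measured how fast the compounds react with reaction components.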

Row | SMILES | ΔTm [1] | ΔTm [2] | ΔTm [3] | Activity [4]
1 | O=C(O)CC(=O)C(=O)O | 11.2 °C | 12.3 °C |  | 
2 | CC(=O)CC(=O)O | 0.19 °C |  |  | 
3 | O=C(O)CO | 0.15 °C |  |  | 
4 | O=CC(=O)O | 0.1 °C |  |  | 
5 | CC(=O)C(=O)O | 2.31 °C |  | 12.3 °C | Dose-Dependent Effect
